Results taken from ChEMBL document CHEMBL1155029, “Novel amodiaquine congeners as potent antimalarial agents” (Bioorg Med Chem, 2008).

Columns and labels:
[1] = tested on: Plasmodium falciparum; assay: Antimalarial activity against chloroquine-sensitive Plasmodium falciparum D10 as LDH reporter activity; format: functional, organism-based
Method in brief: (§1)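 Asynchronous P. falciparum cultures (1–1.5% parasitaemia, 1% final hematocrit) exposed to serial dilutions for 72 h at 37 °C under 1% O2/5% CO2/94% N2. Compounds dissolved in water or DMSO, diluted in medium (final DMSO <1%). Growth read as pLDH activity (OD650, modified Makler method). IC50 given as mean ± SD of at least three experiments in duplicate.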

[2] = tested on: Plasmodium falciparum; assay: Antimalarial activity against chloroquine-resistant Plasmodium falciparum W2 as LDH activity; format: functional, organism-based; method in brief: as §1
[3] = Cytotoxicity against mouse WEHI13 cells by MTT assay; format: cell-based
Method in brief: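 Murine WEHI clone 13 fibrosarcoma cells in RPMI 1640 with 10% FCS and glutamine, treated with serial compound dilutions 72 h at 37 °C, 5% CO2. MTT added for 3 h, formazan solubilized in SDS/DMF lysing buffer pH 4.7, absorbance 550 nm against 650 nm reference. IC50 is dose giving 50% growth inhibition.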

[4] = tested on: Plasmodium falciparum; assay: Relative selectivity against Plasmodium falciparum D10 as IC50 ratio compared to chloroquine; format: functional
Method in brief: (§2)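 Asynchronous P. falciparum cultures (D-10 or W-2; 1–1.5% parasitaemia, 1% haematocrit) incubated 72 h at 37 °C under 1% O2/5% CO2/94% N2 with serial drug dilutions (water or DMSO, final DMSO <1%). Growth read as pLDH activity at OD650. Chloroquine IC50 divided by compound IC50 within each experiment, ratios averaged.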

[5] = Cytotoxicity against HMEC1 cells by MTT assay; format: cell-based; details: Homo sapiens, HMEC-1
Method in brief: (§3)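 Human cell lines (SV40-immortalized microvascular endothelial HMEC-1 in MCDB 131 with 10% FCS, EGF, hydrocortisone, glutamine, Hepes; K562 in RPMI 1640 with 10% FCS, glutamine) exposed to serial compound dilutions 72 h at 37 °C, 5% CO2. MTT added 3 h; formazan dissolved in SDS/DMF buffer pH 4.7, read 550 nm (ref 650 nm). IC50 for 50% growth inhibition.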

[6] = tested on: Plasmodium falciparum; assay: Relative selectivity against Plasmodium falciparum W2 as IC50 ratio compared to chloroquine; format: functional; method in brief: as §2
[7] = Ratio of IC50 for chloroquine-resistant Plasmodium falciparum W2 to IC50 for chloroquine-sensitive Plasmodium falciparum D10; format: functional
[8] = tested on: K562; assay: Cytotoxicity against human K562 cells by MTT assay; format: cell-based; method in brief: as §3

SMILES | IC50 [1] [nM] | IC50 [2] [nM] | IC50 [3] [µM] | Ratio IC50 [4] | IC50 [5] [µM] | Ratio IC50 [6] | Ratio IC50 [7] | IC50 [8] [nM]
Cc1cc(CNC[C@@H]2CCCN3CCCC[C@H]23)c(C)n1Nc1ccnc2cc(Cl)ccc12 | 70.7 | 53.4 | 5.51 | 0.4 | 5.4 | 3.1 | 0.8 | 
Cc1c(CNCC[C@@H]2CCCN3CCCC[C@H]23)cc(-c2ccccc2)n1Nc1ccnc2cc(Cl)ccc12 | 154 | 776 | 7.22 | 0.2 | 14.6 | 0.8 | 5 | 2610
Cc1c(CN2CCCC2)cc(-c2ccc(Cl)cc2)n1Nc1ccnc2cc(Cl)ccc12 | 30.7 | 49.6 | 2.06 | 0.8 | 7.18 | 15.8 | 1.6 | 
Oc1cc(Nc2ccnc3cc(Cl)ccc23)ccc1CNCC12CCCN1CCC2 | 81.9 | 77 |  | 0.4 |  | 2.2 | 0.9 | 
Cc1c(CNC(C)(C)C)cc(-c2ccccc2)n1Nc1ccnc2cc(Cl)ccc12 | 63.5 | 1180 |  | 0.4 |  | 0.7 | 18.5 | 
Oc1cc(Nc2ccnc3cc(Cl)ccc23)ccc1CNCCC12CCCN1CCC2 | 90.3 | 153 | 12.2 | 0.3 |  | 2.1 | 1.7 | 
Cc1c(CNC[C@@H]2CCCN3CCCC[C@H]23)cc(-c2ccccc2)n1Nc1ccnc2cc(Cl)ccc12 | 36.5 | 515 | 7.44 | 0.8 | 13.5 | 1.1 | 14.1 | 1680
Cc1cc(CNC(C)(C)C)c(C)n1Nc1ccnc2cc(Cl)ccc12 | 48.6 | 255 |  | 0.3 |  | 0.9 | 5.3 | 
CCN(CC)Cc1ccc(Nc2ccnc3cc(Cl)ccc23)cc1O [ISOQUINE] | 23.7 | 30.2 |  | 1.3 |  | 17.6 | 1.3 | 
Cc1cc(CN2CCCC2)c(C)n1Nc1ccnc2cc(Cl)ccc12 | 80.7 | 336 |  | 0.2 |  | 0.7 | 4.2 | 
Cc1c(CN2CCCC2)cc(-c2ccccc2)n1Nc1ccnc2cc(Cl)ccc12 | 42.9 | 140 | 3.88 | 0.7 | 12.9 | 4.2 | 3.3 | 2920
CCN(CC)Cc1cc(-c2ccccc2)n(Nc2ccnc3cc(Cl)ccc23)c1C | 42.7 | 59.2 | 4.38 | 0.7 | 16.7 | 9.9 | 1.4 | 3620
CCN(CC)Cc1cc(C)n(Nc2ccnc3cc(Cl)ccc23)c1C | 69 | 193 |  | 0.2 |  | 1.2 | 2.8 | 
CCN(CC)CCCC(C)Nc1ccnc2cc(Cl)ccc12 (stereo not given) [CHLOROQUINE] |  |  | > 38 |  | > 32 |  |  | 29000
Cc1cc(CNCC23CCCN2CCC3)c(C)n1Nc1ccnc2cc(Cl)ccc12 | 222 | 358 |  | 0.1 |  | 0.5 | 1.6 | 
Oc1cc(Nc2ccnc3cc(Cl)ccc23)ccc1CNC[C@@H]1CCCN2CCCC[C@H]12 | 8.5 | 14.3 | 4.43 | 2.8 | 7.94 | 22 |  | 
Clc1ccc2c(Nc3ccc(CNC[C@@H]4CCCN5CCCC[C@H]45)c(Cl)c3)ccnc2c1 | 23.6 | 28.8 | 2.77 | 1.8 | 5.52 | 28 | 1.2 | 
CCN(CC)Cc1cc(-c2ccc(Cl)cc2)n(Nc2ccnc3cc(Cl)ccc23)c1C | 26.1 | 42.5 | 1.45 | 0.9 | 5.81 | 18.5 | 1.6 | 
